Laboratory results as given in ChEMBL document CHEMBL4184291, “Discovery of N-arylpyrroles as agonists of GPR120 for the treatment of type II diabetes” (Bioorg Med Chem Lett, 2018).

Columns and labels:
Cytochrome P450 2D6 = Cytochrome P450 2D6 (Homo sapiens, UniProt P10635); experiment: Inhibition of CYP2D6 (unknown origin); assay type: ADME
Cytochrome P450 2C9 = Cytochrome P450 2C9 (Homo sapiens, UniProt P11712); experiment: Inhibition of CYP2C9 (unknown origin); assay type: ADME
Cytochrome P450 2C19 = Cytochrome P450 2C19 (Homo sapiens, UniProt P33261); experiment: Inhibition of CYP2C19 (unknown origin); assay type: ADME
Cytochrome P450 2C19, sequence (P33261 whole entry): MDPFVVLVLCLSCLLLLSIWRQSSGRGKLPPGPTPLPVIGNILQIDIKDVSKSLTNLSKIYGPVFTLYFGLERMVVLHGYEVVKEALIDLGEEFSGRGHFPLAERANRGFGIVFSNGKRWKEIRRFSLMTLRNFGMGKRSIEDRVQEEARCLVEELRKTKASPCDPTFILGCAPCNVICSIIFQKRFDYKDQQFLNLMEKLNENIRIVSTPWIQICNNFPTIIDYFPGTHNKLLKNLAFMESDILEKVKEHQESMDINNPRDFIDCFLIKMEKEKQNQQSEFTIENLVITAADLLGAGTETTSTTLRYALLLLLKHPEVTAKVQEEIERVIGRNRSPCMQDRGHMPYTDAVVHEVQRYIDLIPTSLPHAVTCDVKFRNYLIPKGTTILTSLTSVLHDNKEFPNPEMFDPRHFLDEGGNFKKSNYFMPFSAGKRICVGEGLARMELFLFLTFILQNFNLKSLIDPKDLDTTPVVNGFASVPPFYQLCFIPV

[1] = Half life in rat liver microsomes; assay type: ADME, microsome
[2] = Protein binding in human plasma; assay type: ADME, cell-free; details: read-out: PPB (converted)
[3] = Protein binding in mouse plasma; assay type: ADME, cell-free; details: read-out: PPB (converted)
[4] = Clearance in mouse at 1.15 mg/kg, iv by LC-MS/MS analysis; assay type: ADME, organism-based; details: in vivo
[5] = Volume of distribution at steady state in mouse at 1.15 mg/kg, iv by LC-MS/MS analysis; assay type: ADME, organism-based; details: in vivo, read-out: Vdss
[6] = Cmax in mouse at 14.6 mg/kg, po by LC-MS/MS analysis; assay type: ADME, organism-based; parameters: dose 14.6 mg/kg, route oral; details: in vivo
[7] = AUClast in mouse at 14.6 mg/kg, po by LC-MS/MS analysis; assay type: ADME, organism-based; parameters: dose 14.6 mg/kg, route oral, time 0 - last; details: in vivo
[8] = Half life in rat at 2 mg/kg, iv by LC-MS/MS analysis; assay type: ADME, organism-based; details: in vivo
[9] = Volume of distribution at steady state in rat at 2 mg/kg, iv by LC-MS/MS analysis; assay type: ADME, organism-based; details: in vivo, read-out: Vdss
[10] = Cmax in rat at 10 mg/kg, po by LC-MS/MS analysis; assay type: ADME, organism-based; parameters: dose 10 mg/kg, route oral; details: in vivo
[11] = AUClast in rat at 10 mg/kg, po by LC-MS/MS analysis; assay type: ADME, organism-based; parameters: dose 10 mg/kg, time 0 - last, route oral; details: in vivo
[12] = Volume of distribution at steady state in dog at 1 mg/kg, iv by LC-MS/MS analysis; assay type: ADME, organism-based, Canis lupus familiaris; details: in vivo, read-out: Vdss
[13] = AUClast in dog at 5 mg/kg, po by LC-MS/MS analysis; assay type: ADME, organism-based, Canis lupus familiaris; parameters: dose 5 mg/kg, route oral, time 0 - last; details: in vivo
[14] = Oral bioavailability in dog at 5 mg/kg by LC-MS/MS analysis; assay type: ADME, organism-based, Canis lupus familiaris; details: in vivo
[15] = target: T1, Free fatty acid receptor 4 (Mus musculus, UniProt Q7TMA4); experiment: Agonist activity at recombinant mouse GPR120 expressed in HEK293 cells; assay type: functional, cell-based
T1 sequence (Q7TMA4 whole entry): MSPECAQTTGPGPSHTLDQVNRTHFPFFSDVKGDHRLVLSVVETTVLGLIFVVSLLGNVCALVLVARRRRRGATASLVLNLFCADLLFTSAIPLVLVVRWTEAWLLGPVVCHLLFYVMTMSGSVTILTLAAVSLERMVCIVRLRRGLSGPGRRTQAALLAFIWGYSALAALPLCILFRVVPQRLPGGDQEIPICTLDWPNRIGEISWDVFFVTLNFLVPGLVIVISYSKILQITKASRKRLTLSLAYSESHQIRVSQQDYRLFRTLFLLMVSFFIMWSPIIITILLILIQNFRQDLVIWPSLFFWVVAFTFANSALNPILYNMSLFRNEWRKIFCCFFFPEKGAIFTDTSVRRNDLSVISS

Homo sapiens = organism: Homo sapiens; experiment: Selectivity ratio of EC50 for human GPR40 to EC50 for recombinant human GPR120 expressed in HEK293 cells; assay type: cell-based
[16] = target: Free fatty acid receptor 1 (Mus musculus, UniProt Q76JU9); experiment: Agonist activity at mouse GPR40; assay type: functional
Free fatty acid receptor 1, sequence (Q76JU9 whole entry): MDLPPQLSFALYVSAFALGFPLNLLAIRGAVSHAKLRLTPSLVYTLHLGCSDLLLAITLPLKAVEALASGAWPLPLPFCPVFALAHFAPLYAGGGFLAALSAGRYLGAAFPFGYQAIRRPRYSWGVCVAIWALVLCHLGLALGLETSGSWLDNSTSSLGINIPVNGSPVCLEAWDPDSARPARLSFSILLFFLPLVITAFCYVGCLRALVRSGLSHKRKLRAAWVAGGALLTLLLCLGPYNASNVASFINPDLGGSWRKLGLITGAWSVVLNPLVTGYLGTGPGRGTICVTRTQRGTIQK

[17] = target: 5-hydroxytryptamine receptor 2B (Homo sapiens) (UniProt P41595); experiment: Displacement of [125I](+/-)DOI from recombinant human 5-HT2B at 10 uM after 60 mins by scintillation counting method relative to control
5-hydroxytryptamine receptor 2B (Homo sapiens), sequence (P41595 whole entry): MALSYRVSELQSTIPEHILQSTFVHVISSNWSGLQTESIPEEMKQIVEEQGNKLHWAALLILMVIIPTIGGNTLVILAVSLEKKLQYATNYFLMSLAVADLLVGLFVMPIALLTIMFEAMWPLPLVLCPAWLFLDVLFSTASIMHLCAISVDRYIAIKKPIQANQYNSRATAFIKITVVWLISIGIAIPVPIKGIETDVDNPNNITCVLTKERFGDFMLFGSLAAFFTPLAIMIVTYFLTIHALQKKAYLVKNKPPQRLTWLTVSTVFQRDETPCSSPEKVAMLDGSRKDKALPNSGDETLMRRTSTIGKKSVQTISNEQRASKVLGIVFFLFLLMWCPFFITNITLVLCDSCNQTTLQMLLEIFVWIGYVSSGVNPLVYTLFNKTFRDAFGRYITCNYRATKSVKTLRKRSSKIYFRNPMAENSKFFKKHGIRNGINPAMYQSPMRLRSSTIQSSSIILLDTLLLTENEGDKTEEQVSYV

Cavia porcellus [18] = experiment: Cardiotoxicity in guinea pig assessed as effect on PQ interval at 22.4 mg/kg; assay type: toxicity, organism-based; details: in vivo
Cavia porcellus [19] = experiment: Cardiotoxicity in guinea pig assessed as effect on QRS interval at 22.4 mg/kg; assay type: toxicity, organism-based; details: in vivo
Cavia porcellus [20] = experiment: Cardiotoxicity in guinea pig assessed as effect on QTcB interval at 22.4 mg/kg; assay type: toxicity, organism-based; details: in vivo
Cavia porcellus [21] = experiment: Cardiotoxicity in guinea pig assessed as effect on heart rate at 22.4 mg/kg; assay type: toxicity, organism-based; details: in vivo
Cavia porcellus [22] = experiment: Cardiotoxicity in guinea pig assessed as effect on body temperature at 22.4 mg/kg; assay type: toxicity, organism-based; details: in vivo
Mus musculus [23] = experiment: Antidiabetic activity in diet-induced obese C57Bl/6 mouse model assessed as change in plasma glucose AUC at 3 mg/kg, po administered 30 mins prior to glucose challenge measured up to 90 mins post dose by OGTT; assay type: functional
In short: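 Diet-induced obese mice dosed orally at 0.1–3.0 mg/kg 30 min before an oral glucose load (time 0). Glucose followed from 30 min pre-glucose to 90 min post-glucose. Saxagliptin 1 mg/kg was the positive control.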

Mus musculus [24] = experiment: Antiobesity activity in diet-induced obesity C57Bl6/J mouse model assessed as basal glucose level in plasma at 10 mg/kg qd for 15 days measured on day 15 post 6 hrs fasting (reference value: 187 +/- 24 mg/dL); assay type: functional
Mus musculus [25] = experiment: Antiobesity activity in diet-induced obesity C57Bl6/J mouse model assessed as basal glucose level in plasma at 30 mg/kg qd for 15 days measured on day 15 post 6 hrs fasting (reference value: 187 +/- 24 mg/dL); assay type: functional
Mus musculus [26] = experiment: Antiobesity activity in diet-induced obesity C57Bl6/J mouse model assessed as final glucose level in plasma at 10 mg/kg qd for 15 days measured on day 15 post 6 hrs fasting (reference value: 184 +/- 30 mg/dL); assay type: functional
Mus musculus [27] = experiment: Antiobesity activity in diet-induced obesity C57Bl6/J mouse model assessed as change in plasma glucose level at 10 mg/kg bid for 15 days measured on day 15 post 6 hrs fasting; assay type: functional
Mus musculus [28] = experiment: Antiobesity activity in diet-induced obesity C57Bl6/J mouse model assessed as reduction in body weight at 30 mg/kg qd for 15 days measured on day 15 post 6 hrs fasting relative to control; assay type: functional; parameters: scale not given: the % may be the effect or the level left
Mus musculus [29] = experiment: Antiobesity activity in diet-induced obesity C57Bl6/J mouse model assessed as basal insulin level in plasma at 30 mg/kg qd for 15 days measured on day 15 post 6 hrs fasting (reference value: 16959 +/- 4943 pg/ml); assay type: functional
Mus musculus [30] = experiment: Antiobesity activity in diet-induced obesity C57Bl6/J mouse model assessed as change in plasma insulin level at 10 mg/kg bid for 15 days measured on day 15 post 6 hrs fasting; assay type: functional
[31] = Plasma concentration in mouse at 3 mg/kg; assay type: ADME, organism-based; details: in vivo
In short: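 Plasma exposure for a 3 mg/kg oral dose in mice was predicted from the mouse PK study, not measured directly. It was expressed as ng/mL and converted to µM.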

Cytochrome P450 2D6, sequence (P10635 whole entry): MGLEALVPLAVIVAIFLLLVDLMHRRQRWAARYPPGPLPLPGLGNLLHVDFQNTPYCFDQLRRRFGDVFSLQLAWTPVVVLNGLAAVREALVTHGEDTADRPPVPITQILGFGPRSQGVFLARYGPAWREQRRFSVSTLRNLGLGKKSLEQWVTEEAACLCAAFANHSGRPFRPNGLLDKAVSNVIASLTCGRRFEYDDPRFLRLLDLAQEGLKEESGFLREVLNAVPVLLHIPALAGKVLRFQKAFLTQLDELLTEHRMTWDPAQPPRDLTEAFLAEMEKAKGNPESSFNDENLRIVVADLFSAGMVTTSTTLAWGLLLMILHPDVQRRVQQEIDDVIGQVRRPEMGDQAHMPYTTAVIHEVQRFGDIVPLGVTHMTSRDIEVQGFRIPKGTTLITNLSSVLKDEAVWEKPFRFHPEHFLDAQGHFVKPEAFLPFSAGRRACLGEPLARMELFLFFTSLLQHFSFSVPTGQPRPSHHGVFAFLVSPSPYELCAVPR
Cytochrome P450 2C9, sequence (P11712 whole entry): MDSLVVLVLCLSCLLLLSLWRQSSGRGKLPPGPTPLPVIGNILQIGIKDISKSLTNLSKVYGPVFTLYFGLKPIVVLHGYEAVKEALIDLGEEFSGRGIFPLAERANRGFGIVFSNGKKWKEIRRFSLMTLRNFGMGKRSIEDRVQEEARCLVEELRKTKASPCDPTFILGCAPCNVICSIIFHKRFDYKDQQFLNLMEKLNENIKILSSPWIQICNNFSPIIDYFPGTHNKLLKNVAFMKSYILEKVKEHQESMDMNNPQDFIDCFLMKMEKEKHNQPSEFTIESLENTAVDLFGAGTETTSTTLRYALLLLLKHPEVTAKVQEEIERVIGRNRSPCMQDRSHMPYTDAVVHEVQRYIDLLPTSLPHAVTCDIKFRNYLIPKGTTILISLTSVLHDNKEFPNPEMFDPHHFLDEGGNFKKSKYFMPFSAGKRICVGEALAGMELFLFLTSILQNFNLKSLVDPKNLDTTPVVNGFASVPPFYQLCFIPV

INH (Cytochrome P450 2D6): > 10 µM
INH (Cytochrome P450 2C9): 7 µM
INH (Cytochrome P450 2C19): 10 µM
half-life [1]: 2.2 h
fraction unbound [2]: 0.0008
fraction unbound [3]: 0.0037
clearance [4]: 4.9 mL/min/kg
Vd [5]: 1.14 L/kg
Cmax [6]: 18700 ng/mL
AUC(0-t) [7]: 81700 ng·h/mL
half-life [8]: 1.64 h
Vd [9]: 0.42 L/kg
Cmax [10]: 11600 ng/mL
AUC(0-t) [11]: 60900 ng·h/mL
Vd [12]: 0.52 L/kg
AUC(0-t) [13]: 47900 ng·h/mL
bioavailability [14]: 145%
EC50 [15]: 193 nM
EC50 [16]: 3520 nM
inhibition [17]: 62%
concentration [31]: 8.64 µM
Structure (SMILES): O=C(O)CCc1cc(F)c(OCc2c(C(F)(F)F)ccn2-c2ccc(Cl)cc2)c(F)c1
Ratio EC50 (Homo sapiens): 42
Activity (Cavia porcellus [18]): Non-Toxic
Activity (Cavia porcellus [19]): Non-Toxic
Activity (Cavia porcellus [20]): Non-Toxic
Activity (Cavia porcellus [21]): Non-Toxic
Activity (Cavia porcellus [22]): Non-Toxic
Activity (Mus musculus [23]): -83%
Activity (Mus musculus [24]): 202 mg/dL
Activity (Mus musculus [25]): 201 mg/dL
Activity (Mus musculus [26]): 163 mg/dL
Activity (Mus musculus [27]): -16.4 mg/dL
Activity (Mus musculus [28]): 4.6%
Activity (Mus musculus [29]): 17067 pg/mL
Activity (Mus musculus [30]): -1080 pg/mL
